Results published in ChEMBL document CHEMBL1817653, “Synthesis, structural, and biological evaluation of bis-heteroarylmaleimides and bis-heterofused imides” (Bioorg Med Chem, 2011).
Active and inactive are the calls of the source. The calls are words filed in the database; no cut-off is given here.

Columns and labels:
NCI-H460 [1] = assay: Cytotoxicity against human NCI-H460 cells after 3 days by cell counting analysis; assay type: functional, cell-based; conditions: NCI-H460, 72 h
Outline: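 NCI-H460 cells in RPMI-1640 with 10% FCS are seeded at 8 × 10⁴ per 35-mm dish and exposed to compound (DMSO at most 1%) 24 h later. Cells are harvested after 72 h, trypsinized and counted with a Coulter counter. IC50 is derived by linear regression of log concentration versus logit.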

[2] = Cytotoxicity against RAOSMC after 3 days by cell counting analysis; conditions: Rattus norvegicus, 72 h
Outline: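 Primary aortic SMCs from male Sprague–Dawley rats, passages 4–10, are seeded at 2 × 10⁵ per 35-mm dish in DMEM with 10% FCS. After 24 h they are arrested in 0.4% FCS for 72 h, then given 10% FCS plus compound (DMSO at most 1%) for 72 h at 37 °C. Cells are trypsinized and counted with a Coulter counter. IC50 is obtained by linear regression of log concentration versus logit.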

NCI-H460 [3] = assay: Selectivity ratio of IC50 for rat SMC to IC50 for human NCI-H460 cells
Nucleic Acid = assay: Binding affinity to supercoiled pRYG DNA at 0.1 uM after 10 mins by agarose gel electrophoresis; assay type: nucleic-acid assay
NCI-H460 [4] = assay: Cell cycle arrest in human NCI-H460 cells assessed as accumulation at sub-G0/G1 phase at IC50 after 20 hrs using propidium Iodide staining by flow cytometry in presence of 10% fetal calf serum; assay type: functional, cell-based
NCI-H460 [5] = assay: Antitumor activity against human NCI-H460 cells xenografted in athymic Swiss nude mouse assessed as tumor growth inhibition at 10 mg/kg, iv administered 2 days after tumor implantation for every 4th day for four times; assay type: functional, organism-based; design: dose 10 mg/kg
Outline: (§1)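 NCI-H460 tumor fragments are implanted s.c. in both flanks of athymic nude mice on day 0. Dosing is i.v. on days 2, 6, 10 and 14 (q4dx4) in 10% DMSO in water, with vehicle-only controls. Tumor diameters are measured twice weekly by caliper. Tumor weight in treated mice is compared with controls by unpaired two-tailed Student's t-test.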

[6] = biological target: DNA topoisomerase 2-alpha (Homo sapiens) (UniProt P11388); assay: Inhibition of topoisomerase 2-mediated relaxation of supercoiled pRYG DNA at 0.1 uM after 10 mins using ethidium bromide staining by agarose gel electrophoresis
NCI-H460 [7] = assay: Cell cycle arrest in human NCI-H460 cells assessed as accumulation at G0/G1 phase at IC50 after 20 hrs using propidium Iodide staining by flow cytometry in presence of 10% fetal calf serum; assay type: functional
Outline: (§2)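 NCI-H460 cells are seeded at 2 × 10⁵ per 35-mm dish in RPMI with 10% FCS. After 24 h they are serum-starved in 0.4% FCS for 2 days, then restimulated with 10% FCS with or without compound at 37 °C. Cells are trypsinized, fixed in 62% ethanol and stained 30 min in the dark (5 µg/mL propidium iodide, RNase, 1% NP-40).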

NCI-H460 [8] = assay: Antitumor activity against human NCI-H460 cells xenografted in athymic Swiss nude mouse assessed as tumor growth inhibition at 16.9 mg/kg, iv administered 2 days after tumor implantation for every 4th day for four times; assay type: functional, organism-based; design: dose 16.9 mg/kg; outline: as §1
NCI-H460 [9] = assay: Cell cycle arrest in human NCI-H460 cells assessed as accumulation at G2/M phase at IC50 after 20 hrs using propidium Iodide staining by flow cytometry in presence of 10% fetal calf serum; assay type: functional; outline: as §2
Mus musculus = assay: Toxicity in human […] cells xenografted in athymic Swiss nude mouse at 16.9 mg/kg, iv administered 2 days after tumor implantation for every 4th day for four times; assay type: organism-based; design: dose 16.9 mg/kg, route intravenous; conditions: in vivo, 48 h
NCI-H460 [10] = assay: Cell cycle arrest in human NCI-H460 cells assessed as accumulation at S phase at IC50 after 20 hrs using propidium Iodide staining by flow cytometry in presence of 10% fetal calf serum; assay type: functional; outline: as §2

Chain of DNA topoisomerase 2-alpha (Homo sapiens) (P11388 whole entry): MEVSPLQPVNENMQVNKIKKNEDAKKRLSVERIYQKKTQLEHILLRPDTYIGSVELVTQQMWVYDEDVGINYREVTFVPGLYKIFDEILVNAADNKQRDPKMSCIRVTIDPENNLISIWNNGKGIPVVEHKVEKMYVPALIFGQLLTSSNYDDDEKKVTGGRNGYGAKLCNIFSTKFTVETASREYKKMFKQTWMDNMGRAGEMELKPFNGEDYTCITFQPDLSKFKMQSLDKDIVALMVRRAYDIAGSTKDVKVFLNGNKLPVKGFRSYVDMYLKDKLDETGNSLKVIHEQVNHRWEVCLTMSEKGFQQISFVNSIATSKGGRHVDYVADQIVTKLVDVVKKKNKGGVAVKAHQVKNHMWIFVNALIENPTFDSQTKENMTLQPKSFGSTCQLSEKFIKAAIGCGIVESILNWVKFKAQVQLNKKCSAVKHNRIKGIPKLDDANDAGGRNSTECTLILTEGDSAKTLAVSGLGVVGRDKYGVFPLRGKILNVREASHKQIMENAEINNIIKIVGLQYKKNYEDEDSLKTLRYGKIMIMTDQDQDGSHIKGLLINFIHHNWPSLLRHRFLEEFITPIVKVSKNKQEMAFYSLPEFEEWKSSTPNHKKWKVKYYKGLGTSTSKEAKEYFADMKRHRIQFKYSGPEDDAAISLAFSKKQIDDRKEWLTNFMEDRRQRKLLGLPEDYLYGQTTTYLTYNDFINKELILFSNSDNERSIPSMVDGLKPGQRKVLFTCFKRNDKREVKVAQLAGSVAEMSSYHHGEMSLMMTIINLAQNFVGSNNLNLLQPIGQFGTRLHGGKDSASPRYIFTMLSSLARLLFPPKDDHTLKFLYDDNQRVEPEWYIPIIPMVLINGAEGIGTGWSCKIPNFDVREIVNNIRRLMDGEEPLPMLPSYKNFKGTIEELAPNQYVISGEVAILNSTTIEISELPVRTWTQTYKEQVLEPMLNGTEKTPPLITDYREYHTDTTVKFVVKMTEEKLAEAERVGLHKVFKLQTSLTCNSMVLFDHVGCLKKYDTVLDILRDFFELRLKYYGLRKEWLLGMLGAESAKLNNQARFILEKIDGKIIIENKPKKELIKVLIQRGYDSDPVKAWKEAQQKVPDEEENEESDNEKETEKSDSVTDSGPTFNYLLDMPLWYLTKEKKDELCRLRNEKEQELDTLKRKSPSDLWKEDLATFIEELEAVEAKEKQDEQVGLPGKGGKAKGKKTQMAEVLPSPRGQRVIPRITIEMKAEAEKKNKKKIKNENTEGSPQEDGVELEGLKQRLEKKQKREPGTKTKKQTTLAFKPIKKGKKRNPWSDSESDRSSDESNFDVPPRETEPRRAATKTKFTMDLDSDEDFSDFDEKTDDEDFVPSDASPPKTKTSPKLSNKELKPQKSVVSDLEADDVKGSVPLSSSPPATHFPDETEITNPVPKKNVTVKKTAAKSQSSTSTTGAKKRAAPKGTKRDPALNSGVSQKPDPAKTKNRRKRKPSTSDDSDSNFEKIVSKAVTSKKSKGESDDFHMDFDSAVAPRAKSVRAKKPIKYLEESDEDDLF

Row | SMILES | IC50 (NCI-H460 [1]) [nM] | IC50 [2] [nM] | further results
1 | Cn1cccc1C1=C(c2cccs2)C(=O)N(CCNCCCNCCN2C(=O)C(c3cccs3)=C(c3cccn3C)C2=O)C1=O | 3400 | 1800 | –
2 | O=C1C(c2cccs2)=C(c2c[nH]c3ccccc23)C(=O)N1CCNCCCNCCN1C(=O)C(c2cccs2)=C(c2c[nH]c3ccccc23)C1=O | 4200 | 4700 | –
3 | Cn1cccc1C1=C(c2ccco2)C(=O)N(CCNCCCNCCN2C(=O)C(c3ccco3)=C(c3cccn3C)C2=O)C1=O | 650 | 730 | –
4 | O=C1C(c2cccs2)=C(c2cccs2)C(=O)N1CCNCCCNCCN1C(=O)C(c2cccs2)=C(c2cccs2)C1=O | 4300 | 1300 | –
5 | O=C1c2c(c3sccc3c3ccoc23)C(=O)N1CCNCCCNCCN1C(=O)c2c(c3sccc3c3ccoc23)C1=O | 70 | > 30000 | Ratio IC50 (NCI-H460 [3]): 500
6 | Cn1ccc2c3ccoc3c3c(c21)C(=O)N(CCNCCCNCCN1C(=O)c2c(c4c(ccn4C)c4ccoc24)C1=O)C3=O | 3 | 90 | Activity (Nucleic Acid): Active; Activity (NCI-H460 [4]): inactive; TGI (NCI-H460 [5]): inactive; inhibition [6]: Active; Activity (NCI-H460 [7]): 76.63%; TGI (NCI-H460 [8]): Active; Activity (NCI-H460 [9]): 12.81%; Activity (Mus musculus): Non-toxic; Activity (NCI-H460 [10]): 10.56%
7 | O=C1C(c2ccccc2)=C(c2ccccc2)C(=O)N1CCNCCCNCCN1C(=O)C(c2ccccc2)=C(c2ccccc2)C1=O | 1200 | 620 | –
8 | O=C1C(c2cccs2)=C(c2cccs2)C(=O)N1CCCN1CCN(CCCN2C(=O)C(c3cccs3)=C(c3cccs3)C2=O)CC1 | > 30000 | > 30000 | –
9 | O=C1c2cccc3cccc(c23)C(=O)N1CCNCCCNCCN1C(=O)c2cccc3cccc(c23)C1=O [ELINAFIDE] | 8 | 12 | Activity (Nucleic Acid): Active; Activity (NCI-H460 [4]): inactive; inhibition [6]: Active; Activity (NCI-H460 [7]): 68.4%; Ratio IC50 (NCI-H460 [3]): 1.5; Activity (NCI-H460 [9]): 18.15%; Activity (NCI-H460 [10]): 13.44%
10 | O=C1c2c(c3ccccc3c3ccccc23)C(=O)N1CCNCCCNCCN1C(=O)c2c(c3ccccc3c3ccccc23)C1=O | 400 | 230 | –
11 | O=C1C(c2ccccc2)=C(c2c[nH]c3ccccc23)C(=O)N1CCNCCCNCCN1C(=O)C(c2ccccc2)=C(c2c[nH]c3ccccc23)C1=O | 3900 | 1000 | –
12 | O=C1C(c2ccco2)=C(c2cccs2)C(=O)N1CCNCCCNCCN1C(=O)C(c2ccco2)=C(c2cccs2)C1=O | 500 | 3500 | –
13 | Cn1cccc1C1=C(c2c[nH]c3ccccc23)C(=O)N(CCNCCCNCCN2C(=O)C(c3c[nH]c4ccccc34)=C(c3cccn3C)C2=O)C1=O | 3900 | 16500 | –
